In ChEMBL document CHEMBL2385005, “Binding mechanism of the farnesoid X receptor marine antagonist suvanine reveals a strategy to forestall drug modulation on nuclear receptors. Design, synthesis, and biological evaluation of novel ligands” (J Med Chem, 2013):
Activity calls are given as the source filed them. The rule behind the calls is not given here.

Assays:
[1] = target: T1, Bile acid receptor (Homo sapiens) (UniProt Q96RI1); test: Transactivation of FXR (unknown origin) expressed in human HepG2 cells co-expressing RXR assessed as beta-galactosidase activity at 50 uM after 18 hrs by luciferase reporter gene assay; type: cell-based
T1 sequence (whole entry): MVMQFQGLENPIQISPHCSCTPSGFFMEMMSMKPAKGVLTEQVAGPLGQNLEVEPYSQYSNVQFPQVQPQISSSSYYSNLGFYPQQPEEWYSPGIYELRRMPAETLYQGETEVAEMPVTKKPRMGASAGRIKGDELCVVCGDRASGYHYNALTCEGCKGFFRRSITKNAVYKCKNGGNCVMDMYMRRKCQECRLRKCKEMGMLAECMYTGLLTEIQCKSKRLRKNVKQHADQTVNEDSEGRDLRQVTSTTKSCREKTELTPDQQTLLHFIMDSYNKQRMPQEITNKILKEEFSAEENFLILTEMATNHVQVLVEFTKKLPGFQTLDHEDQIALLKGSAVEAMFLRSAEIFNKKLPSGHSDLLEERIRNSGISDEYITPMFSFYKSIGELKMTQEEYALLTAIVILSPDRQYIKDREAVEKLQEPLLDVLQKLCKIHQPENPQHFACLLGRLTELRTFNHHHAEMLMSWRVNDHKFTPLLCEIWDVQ
Outline: (§1)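 HepG2 cells (in MEM, 10% FBS, 37 °C) were plated at 1 × 10^5 cells/well. They were transfected with 150 ng pSG5-FXR, 150 ng pSG5-RXR, 200 ng pCMV-βgal and 500 ng p(hsp27)-TK-LUC (IR1 element). At 24 h they were stimulated 18 h with compound alone (10 μM, or 1–50 μM series) or with compound (50 μM, or 1–50 μM series) plus 10 μM CDCA. Luciferase was normalized to β-galactosidase activity.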

[2] = target: T1, Bile acid receptor (Homo sapiens); test: Antagonist activity at FXR (unknown origin) expressed in human HepG2 cells co-expressing RXR assessed as inhibition of CDCA-induced OSTalpha gene expression at 50 uM after 18 hrs by RT-PCR analysis; type: cell-based
Outline: (§2)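 HepG2 cells (1 × 10^6) were starved 24 h at 37 °C in E-MEM with 1% FBS. They were then primed 18 h with compound alone at 10 μM, or with 10 μM CDCA plus compound at 50 μM. Total RNA was extracted with TRIzol, DNase-treated and random-primed reverse-transcribed. 25 ng template was amplified by SYBR Green qPCR (0.2 μM primers, 40 cycles) in triplicate.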

[3] = target: T1, Bile acid receptor (Homo sapiens); test: Antagonist activity at FXR (unknown origin) expressed in human HepG2 cells co-expressing RXR assessed as inhibition of CDCA-induced SHP gene expression at 50 uM after 18 hrs by RT-PCR analysis; type: cell-based; outline: as §2
[4] = target: T1, Bile acid receptor (Homo sapiens); test: Antagonist activity at FXR (unknown origin) expressed in human HepG2 cells co-expressing RXR assessed as inhibition of CDCA-induced transactivation at 50 uM after 18 hrs by luciferase reporter gene assay; type: cell-based; outline: as §1
[5] = target: T2, Oxysterols receptor LXR-alpha (Homo sapiens) (UniProt Q13133); test: Agonist activity at LXRalpha LBD (unknown origin) transfected in human HepG2 cells co-expressing GAL4-DBD at 10 uM after 18 hrs by luciferase reporter gene assay; type: cell-based
T2 sequence (whole entry): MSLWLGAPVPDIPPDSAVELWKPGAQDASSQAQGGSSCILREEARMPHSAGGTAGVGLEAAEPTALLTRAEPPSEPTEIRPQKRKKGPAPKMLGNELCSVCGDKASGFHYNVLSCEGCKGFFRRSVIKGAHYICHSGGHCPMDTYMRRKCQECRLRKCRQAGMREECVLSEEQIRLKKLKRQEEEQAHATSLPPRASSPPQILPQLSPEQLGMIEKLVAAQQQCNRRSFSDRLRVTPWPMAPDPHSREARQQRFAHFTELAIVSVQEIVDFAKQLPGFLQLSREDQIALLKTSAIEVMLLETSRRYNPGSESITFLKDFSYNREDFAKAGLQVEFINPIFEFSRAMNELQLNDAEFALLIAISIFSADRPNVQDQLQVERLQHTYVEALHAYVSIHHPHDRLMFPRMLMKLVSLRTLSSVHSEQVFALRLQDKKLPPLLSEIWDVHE
Outline: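 HepG2 cells were transiently transfected with 500 ng p(UAS)5XTKLuc, 200 ng pCMV-β-galactosidase and a GAL4-DBD–LXRα LBD vector. At 48 h post-transfection they were stimulated 18 h with compound at 10 μM or the reference agonist. Luciferase was read. Data are mean ± SE of three experiments.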

Bile acid receptor [6] = target: T3, Bile acid receptor (Homo sapiens, UniProt Q96RI1); test: (§3) Antagonist activity at FXR (unknown origin) expressed in human HepG2 cells co-expressing RXR assessed as inhibition of CDCA-induced transactivation after 18 hrs by luciferase reporter gene assay; type: cell-based; outline: as §1
T3 sequence (Q96RI1 whole entry): T1 sequence (whole entry)

[7] = target: Peroxisome proliferator-activated receptor gamma (Homo sapiens) (UniProt P37231); test: Agonist activity at PPARgamma LBD (unknown origin) transfected in human HepG2 cells co-expressing GAL4-DBD at 10 uM after 18 hrs by luciferase reporter gene assay
[8] = target: T4, Nuclear receptor subfamily 1 group I member 2 (Homo sapiens, UniProt O75469); test: Agonist activity at PXR (unknown origin) transfected in human HepG2 cells co-expressing RXR assessed as CYP3A4 expression at 10 uM after 18 hrs by luciferase reporter gene assay; details: hepg2, 18 h
T4 sequence (O75469 whole entry): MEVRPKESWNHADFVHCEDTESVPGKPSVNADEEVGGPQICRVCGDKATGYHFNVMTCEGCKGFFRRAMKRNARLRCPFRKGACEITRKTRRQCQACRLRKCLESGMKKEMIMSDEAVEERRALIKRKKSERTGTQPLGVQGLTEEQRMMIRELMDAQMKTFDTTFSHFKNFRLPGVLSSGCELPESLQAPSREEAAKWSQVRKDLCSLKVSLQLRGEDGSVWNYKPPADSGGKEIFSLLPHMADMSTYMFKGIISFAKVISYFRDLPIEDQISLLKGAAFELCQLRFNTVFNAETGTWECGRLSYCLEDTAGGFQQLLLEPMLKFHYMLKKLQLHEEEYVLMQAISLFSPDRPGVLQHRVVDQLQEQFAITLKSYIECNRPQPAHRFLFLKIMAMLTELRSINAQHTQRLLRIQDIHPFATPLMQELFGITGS

[9] = target: T1, Bile acid receptor (Homo sapiens); test: Agonist activity FXR (unknown origin) expressed in human HepG2 cells co-expressing RXR assessed as effect on CyP7alpha1 mRNA level […] after 18 hrs by RT-PCR analysis; type: cell-based; outline: as §2
[10] = target: T1, Bile acid receptor (Homo sapiens); test: Agonist activity FXR (unknown origin) expressed in human HepG2 cells co-expressing RXR assessed as effect on SHP mRNA level at […] after 18 hrs by RT-PCR analysis; type: cell-based; outline: as §2
[11] = target: T1, Bile acid receptor (Homo sapiens); test: Agonist activity FXR (unknown origin) expressed in human HepG2 cells co-expressing RXR assessed as effect on OSTalpha mRNA level […] after 18 hrs by RT-PCR analysis; type: cell-based; outline: as §2
Bile acid receptor [12] = target: T3, Bile acid receptor; test: Transactivation of FXR (unknown origin) expressed in human HepG2 cells co-expressing RXR assessed as beta-galactosidase activity after 18 hrs by luciferase reporter gene assay; type: cell-based; outline: as §1
[13] = target: T1, Bile acid receptor (Homo sapiens); test: Transactivation of FXR (unknown origin) expressed in human HepG2 cells co-expressing RXR assessed as beta-galactosidase activity at 50 uM after 18 hrs by luciferase reporter gene assay relative to CDCA; type: cell-based; outline: as §1
[14] = target: T1, Bile acid receptor (Homo sapiens); test: Antagonist activity at FXR (unknown origin) expressed in human HepG2 cells co-expressing RXR assessed as inhibition of CyP7alpha1 gene expression at 50 uM after 18 hrs by RT-PCR analysis; type: cell-based; outline: as §2
[15] = target: T1, Bile acid receptor (Homo sapiens); test: Antagonist activity at FXR (unknown origin) expressed in human HepG2 cells assessed as inhibition of 6-ECDCA-induced FXR/Src-1-mediated transcription activation complex formation at 15 uM after 18 hrs by chromatin immunoprecipitation assay; type: cell-based
Outline: (§4)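 HepG2 cells (10 × 10^6) were serum-starved 24 h, then treated 18 h with 6-ECDCA 5 μM alone or with compound 15 μM. Cells were crosslinked with 1% formaldehyde for 10 min and quenched with 125 mM glycine. Sonicated chromatin was immunoprecipitated overnight at 4 °C with anti-FXR, anti-Src1, anti-NCoR or IgG. OSTα promoter DNA was measured by qPCR as 2^−ΔΔCt versus input and unstimulated IgG.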

[16] = target: T1, Bile acid receptor (Homo sapiens); test: Antagonist activity at FXR (unknown origin) expressed in human HepG2 cells assessed as inhibition of 6-ECDCA-induced NCoR binding to chromatin at 15 uM after 18 hrs by chromatin immunoprecipitation assay; type: cell-based; outline: as §4
[17] = target: T1, Bile acid receptor (Homo sapiens); test: as §3; type: cell-based; outline: as §1
[18] = target: T1, Bile acid receptor (Homo sapiens); test: Transactivation of FXR (unknown origin) expressed in human HepG2 cells co-expressing RXR assessed as beta-galactosidase activity at 10 uM after 18 hrs by luciferase reporter gene assay; type: cell-based; outline: as §1

SMILES	Activity [1]	inhibition [2]	inhibition [3]	inhibition [4]	Activity [5]	EC50 (Bile acid receptor [6]) [µM]	Activity [7]	Activity [8]	also measured
CC1(C)CCC[C@]2(C)[C@H]3CC[C@H](/C=C/C(=O)O)[C@H](CCc4ccoc4)[C@@]3(C)CC[C@@H]12	Active	–	–	–	–	–	–	–	–
CC1(C)CCC[C@]2(C)C3CC[C@@]4(C=O)[C@@H]5OC(=O)C=C5CC[C@@H]4[C@@]3(C)CC[C@@H]12 (single isomer, unassigned)	–	Active	Active	Active	–	–	–	–	–
CC1(C)CCC[C@]2(C)[C@H]3CC[C@H](O)[C@H](CCc4ccoc4)[C@@]3(C)CC[C@@H]12	–	Active	Active	–	inactive	25	inactive	Active	–
COC(=O)CC[C@H]1C(=O)CC[C@H]2[C@]1(C)CC[C@H]1C(C)(C)CCC[C@]21C	–	Active	Active	–	–	–	–	–	–
CC1(C)CCC[C@]2(C)[C@H]3CC[C@@H](CCCO)[C@H](CCc4ccoc4)[C@@]3(C)CC[C@@H]12	Active	–	–	–	inactive	–	inactive	Active	Activity [9]: Active; Activity [10]: Active; Activity [11]: Active; EC50 (Bile acid receptor [12]): 30 µM; Efficacy [13]: 21.5%
CC1(C)CCC[C@]2(C)[C@H]3CC/C(=C\OS(=O)(=O)[O-])[C@H](CCc4ccoc4)[C@@]3(C)CC[C@@H]12.[Na+] [SUVANINE'S SODIUM SALT]	–	Active	Active	Active	inactive	24	inactive	Active	Activity [14]: Active; inhibition [15]: Active; inhibition [16]: inactive; inhibition [17]: Dose-dependent effect; Activity [18]: inactive
